Data taken from publication PMC7439261 (ACS Omega, 2020).
≈ marks a conversion by molar mass, not a printed value. Where “and” joins values, the source holds several entries; their conditions need not be identical. Equal values may be shown once.

Assays:
[1] = test system: H. pylori OX.63; test: Broth dilution bioassay MIC/MBC, OX.63; format: cell-based, Helicobacter pylori; details: for MIC: H. pylori OX.63, broth dilution, 48 h; for MBC: OX.63, 72 h
[2] = test system: H. pylori ATCC 51932; test: Broth dilution bioassay MIC/MBC, ATCC 51932; format: cell-based; details: Helicobacter pylori; for MIC: ATCC51932, 48 h; for MBC: ATCC51932, 72 h
[3] = test system: H. pylori OX.22; test: Broth dilution bioassay MIC/MBC, OX.22; format: cell-based; details: Helicobacter pylori; for MIC: OX.22, 48 h; for MBC: OX.22, 72 h
[4] = test system: H. pylori OX.67; test: Broth dilution bioassay MIC/MBC, OX.67; format: cell-based, Helicobacter pylori; details: for MIC: H. pylori OX.67, broth dilution, 48 h; for MBC: OX.67, 72 h
[5] = test system: H. pylori ATCC 43504; test: Broth dilution bioassay MIC/MBC, ATCC 43504; format: cell-based; details: Helicobacter pylori; for MIC: ATCC43504, 48 h; for MBC: ATCC43504, 72 h
[6] = test system: test strains of H. pylori; test: Broth dilution bioassay MIC/MBC, text summary over test strains; format: cell-based; details: Helicobacter pylori
[7] = test system: H. pylori OX.83; test: Broth dilution bioassay MIC/MBC, OX.83; format: cell-based, Helicobacter pylori; details: for MIC: H. pylori OX.83, broth dilution, 48 h; for MBC: OX.83, 72 h
[8] = test system: H. pylori OX.64; test: Broth dilution bioassay MIC/MBC, OX.64; format: cell-based, Helicobacter pylori; details: for MIC: H. pylori OX.64, broth dilution, 48 h; for MBC: OX.64, 72 h
[9] = biological target: H. pylori ATCC 43504 urease (Helicobacter pylori, UniProt P69996); test: Urease inhibition, salicylate-hypochlorite method; format: biochemical; details: for slope ± SE: slope of dose-response curve of percentage of urease inhibition
In short: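 Crude H. pylori ATCC 43504 urease, 0.25 μg (0.04 U), in EDTA–sodium phosphate buffer pH 7.3, was preincubated with test compound at 37 °C for 90 min at 50 rpm. Urea solution (10 mM, as added) was then incubated for 30 min. Ammonia was measured by the salicylate–nitroprusside/alkaline hypochlorite method at 625 nm. Thiourea was the reference inhibitor. IC50 is molar. Triplicates, three independent experiments.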

[10] = Sulforhodamine cytotoxicity assay, MCF7; format: cell-based; details: human, MCF7 cells
In short: (§1)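 Cells were grown in EMEM with 10% FBS, 2 mM L-glutamine, 20 mM HEPES and antibiotics at 37 °C, 5% CO2. Passages were 4–20 for HeLa, MCF7 and Jurkat, and 2–5 for fibroblasts. Seeding per well for 24 h: HeLa 5×10^3, MCF7 and fibroblast 10^4, Jurkat 5×10^4. Test compound (0–200 mg/L, in DMSO) was added for 48 h. Cells were fixed with cold TCA, stained with 0.2% SRB, solubilised in 10 mM Tris and read at 492 nm. Camptothecin was the positive control. Triplicates, three independent experiments.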

[11] = test system: H. pylori ATCC 43504 biofilm formation; test: Biofilm formation inhibitory assay; format: cell-based, Helicobacter pylori; details: 48 h
[12] = Sulforhodamine cytotoxicity assay, HeLa; format: cell-based; details: human, HeLa cells
In short: as §1

[13] = test system: H. pylori ATCC 43504; test: Time-killing assay; format: cell-based, Helicobacter pylori
In short: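 H. pylori ATCC 43504 in 10% NBS-supplemented Brucella broth in 96-well plates, by broth microdilution. Inoculum suspension 5×10^6 CFU/mL; DMSO final ≤2.5%. Test compound was used at concentrations from MIC to MBC, alongside an untreated control. Viability was counted by plate colony count at 0, 6, 12, 18, 24, 36 and 48 h.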

[14] = test system: H. pylori ATCC 43504; test: Effect on morphology; format: cell-based, Helicobacter pylori
[15] = Sulforhodamine cytotoxicity assay, text summary over four cell lines; format: cell-based; details: human
In short: as §1

[16] = Sulforhodamine cytotoxicity assay, Jurkat; format: cell-based; details: human, Jurkat cells
In short: as §1

[17] = Sulforhodamine cytotoxicity assay, fibroblast; format: cell-based; details: human, fibroblast cells derived from human foreskins
In short: as §1

[18] = Helicobacter pylori, OX.63, 48 h
[19] = Helicobacter pylori, OX.67, 48 h
[20] = Helicobacter pylori, OX.83, 48 h
[21] = Helicobacter pylori, OX.64, 48 h
[22] = 1/2 × MIC (NRG 50 mg/L, MCT 75 mg/L)

Chain of H. pylori ATCC 43504 urease (P69996 whole entry): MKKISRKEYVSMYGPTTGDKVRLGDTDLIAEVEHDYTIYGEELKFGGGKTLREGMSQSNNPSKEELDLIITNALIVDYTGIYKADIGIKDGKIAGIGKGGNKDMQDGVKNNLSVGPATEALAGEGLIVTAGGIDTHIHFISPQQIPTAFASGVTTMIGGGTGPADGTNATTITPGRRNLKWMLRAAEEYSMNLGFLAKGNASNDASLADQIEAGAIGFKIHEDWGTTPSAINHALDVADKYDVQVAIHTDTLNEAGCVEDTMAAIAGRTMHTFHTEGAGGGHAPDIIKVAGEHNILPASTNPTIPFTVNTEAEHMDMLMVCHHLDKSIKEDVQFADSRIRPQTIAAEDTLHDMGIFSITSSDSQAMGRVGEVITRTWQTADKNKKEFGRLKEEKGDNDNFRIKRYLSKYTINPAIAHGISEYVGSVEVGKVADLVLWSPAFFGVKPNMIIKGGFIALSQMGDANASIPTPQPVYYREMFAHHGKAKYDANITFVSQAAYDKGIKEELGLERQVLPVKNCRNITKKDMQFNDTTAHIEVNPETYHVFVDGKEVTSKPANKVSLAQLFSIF
Chain of H. pylori ATCC 43504 urease (P14916 whole entry partner): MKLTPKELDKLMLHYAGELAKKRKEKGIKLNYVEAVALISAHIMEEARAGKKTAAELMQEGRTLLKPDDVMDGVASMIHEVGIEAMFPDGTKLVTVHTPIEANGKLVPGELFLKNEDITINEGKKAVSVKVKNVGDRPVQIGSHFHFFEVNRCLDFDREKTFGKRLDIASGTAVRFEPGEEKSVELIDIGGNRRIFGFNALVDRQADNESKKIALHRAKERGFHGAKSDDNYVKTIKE

Row | SMILES | MIC [1, 18] [µg/mL] | MBC ([1]; Helicobacter pylori) [µg/mL] | MIC [2] [µg/mL] | MBC [2] [µg/mL] | MIC [3] [µg/mL] | MBC [3] [µg/mL] | MIC [4, 19] [µg/mL] | MBC ([4]; Helicobacter pylori) [µg/mL] | MIC [5] [µg/mL] | MBC [5] [µg/mL] | MIC [7, 20] [µg/mL] | MBC ([7]; Helicobacter pylori) [µg/mL] | MIC [8, 21] [µg/mL] | MBC ([8]; Helicobacter pylori) [µg/mL] | IC50 [9] [µM] | slope ± SE [9] | CC50 at 48 h [10] [µg/mL] | reduction of biofilm formation [11, 22] [%] | CC50 at 48 h [12] [µg/mL] | conversion to the coccoid form ([14]; 500 mg/L) [%] | also measured
1 | CC[C@H]1OC(=O)[C@H](C)[C@@H](O[C@H]2C[C@@](C)(OC)[C@@H](O)[C@H](C)O2)[C@H](C)[C@@H](O[C@@H]2O[C@H](C)C[C@H](N(C)C)[C@H]2O)[C@](C)(O)C[C@@H](C)CN(C)[C@H](C)[C@@H](O)[C@]1(C)O [azithromycin] | 32 to 64 (≈ 42.7 to 85.4 µM) | 128 (≈ 171 µM) | 0.5 (≈ 0.668 µM) | 1 (≈ 1.34 µM) | 0.5 (≈ 0.668 µM) | 1 (≈ 1.34 µM) | 64 (≈ 85.4 µM) | 128 (≈ 171 µM) | 0.5 (≈ 0.668 µM) | 1 (≈ 1.34 µM) | 64 (≈ 85.4 µM) | 128 (≈ 171 µM) | 16 to 32 (≈ 21.4 to 42.7 µM) | 128 (≈ 171 µM) |  |  |  |  |  |  | MIC [1]: 32 µg/mL (≈ 42.7 µM); MIC [4]: 32 µg/mL (≈ 42.7 µM); MIC [6]: 16 to 32 µg/mL (≈ 21.4 to 42.7 µM); MIC [7]: 32 µg/mL (≈ 42.7 µM); MIC [8]: 16 µg/mL (≈ 21.4 µM)
2 | O=C1C[C@@H](c2ccc(O)cc2)Oc2cc(O)cc(O)c21 [NRG, naringenin] | 100 (≈ 367 µM) | 1000 (≈ 3670 µM) | 100 (≈ 367 µM) | 1000 (≈ 3670 µM) | 100 (≈ 367 µM) | 1000 (≈ 3670 µM) | 100 (≈ 367 µM) | 1000 (≈ 3670 µM) | 100 (≈ 367 µM) | 1000 (≈ 3670 µM) | 100 (≈ 367 µM) | 1000 (≈ 3670 µM) | 100 (≈ 367 µM) | 1000 (≈ 3670 µM) | 575 | 1.38 ± 0.045 | 93.7 (≈ 344 µM) | 85.9 | 65.2 (≈ 239 µM) | 16.5 | reduction of biofilm formation ([11]; 1/4 × MIC (NRG 25 mg/L)): 52.7%; reduction of viability ([13]; at the MIC, 48 h): ~1 log10; reduction of viability ([13]; five times the MIC, 24 h): ~2.5 log10; reduction of viability ([13]; five times the MIC, 36 h): ~4 log10; conversion to the coccoid form ([14]; 1000 mg/L): 95%; CC50 at 48 h [15]: 46.6 to 133 µg/mL (≈ 171 to 490 µM); CC50 at 48 h [16]: 46.6 µg/mL (≈ 171 µM); CC50 at 48 h [17]: 133 µg/mL (≈ 490 µM); MIC ([6]; ATCC51932): 100 µg/mL (≈ 367 µM)
3 | O=c1c(O)c(-c2cc(O)c(O)c(O)c2)oc2cc(O)cc(O)c12 [MCT, myricetin] | 150 (≈ 471 µM) | 1250 (≈ 3930 µM) | 150 (≈ 471 µM) | 1250 (≈ 3930 µM) | 150 (≈ 471 µM) | 1250 (≈ 3930 µM) | 150 (≈ 471 µM) | 1250 (≈ 3930 µM) | 150 (≈ 471 µM) | 1250 (≈ 3930 µM) | 150 (≈ 471 µM) | 1250 (≈ 3930 µM) | 150 (≈ 471 µM) | 1250 (≈ 3930 µM) | 63 | 2.26 and 2.26 ± 0.070 | 31.7 (≈ 99.6 µM) | 39.5 | 36.8 (≈ 116 µM) | 15 | concentration of complete inhibition of urease ([9]; Figure 5): 0.402 mM; reduction of viability ([13]; at the MIC, 24 h): ~2.7 log10; reduction of viability ([13]; eight times the MIC, 36 h): ~4.2 log10; conversion to the coccoid form ([14]; 1000 mg/L): 79%; CC50 at 48 h [15]: 7.61 to 76.1 µg/mL (≈ 23.9 to 239 µM); CC50 at 48 h [16]: 7.61 µg/mL (≈ 23.9 µM); CC50 at 48 h [17]: 76.1 µg/mL (≈ 239 µM); MBC [6]: 1250 µg/mL (≈ 3930 µM); MIC ([6]; ATCC51932): 150 µg/mL (≈ 471 µM)
